Assays:
[1] = compound: C=C(F)c1sc(CNCCCNc2cc(=O)c3ccccc3[nH]2)c(C)c1Br; assay: Activity of Staphylococcus aureus MetRS I57N, A247E mutant by ATP:PPi exchange assay in presence of methionine
Procedure, shortened: (§1)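 Purified S. aureus MetRS (wild type or mutant; E. coli-expressed, ammonium sulfate cut, anion exchange) at 30 nM. ATP:PPi exchange at 30°C in 100 mM Tris-HCl pH 8.0, 5–10 mM Mg acetate, 80 mM KCl, 2.5 mM DTT, [32P]PPi plus cold PPi equal to ATP. Quenched with EDTA over 1–10 min, PEI-cellulose TLC, phosphorimager. Initial velocities versus varied ATP or methionine fit to Michaelis-Menten.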

[2] = compound: C=C(F)c1sc(CNCCCNc2cc(=O)c3ccccc3[nH]2)c(C)c1Br; assay: Ratio of Kcat to Km for Staphylococcus aureus MetRS I57N A247E mutant in presence of tRNA
Procedure, shortened: (§2)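 Purified recombinant S. aureus MetRS was assayed by tRNA aminoacylation at 30°C for 1 to 7.5 min to obtain initial rates. Buffer was Tris pH 8.0 with Mg acetate, 2.5 mM ATP, KCl, DTT, BSA, [3H]methionine and crude E. coli tRNA. Reactions were EDTA-stopped, and charged tRNA was read by scintillation proximity with polylysine beads at pH 2.0.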

[3] = compound: C=C(F)c1sc(CNCCCNc2cc(=O)c3ccccc3[nH]2)c(C)c1Br; assay: Activity of streptococcus aureus MetRS I57N, A247E mutant by scintillation proximity assay in presence of tRNA; conditions: Staphylococcus aureus
[4] = compound: C=C(F)c1sc(CNCCCNc2cc(=O)c3ccccc3[nH]2)c(C)c1Br; assay: Activity of Staphylococcus aureus MetRS I57N, A247E mutant by ATP:PPi exchange assay in presence of ATP; procedure, shortened: as §1
[5] = compound: C=C(F)c1sc(CNCCCNc2cc(=O)c3ccccc3[nH]2)c(C)c1Br; assay: Ratio of Kcat to Km for Staphylococcus aureus MetRS I57N A247E mutant in presence of ATP
Procedure, shortened: (§3)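 Purified recombinant S. aureus MetRS (30 nM) was assayed by ATP:PPi exchange at 30°C in Tris pH 8.0 with Mg acetate, KCl and DTT. [32P]PPi was matched to ATP, and ATP or methionine was varied. Time points from 1 to 10 min were quenched with EDTA, separated by PEI-cellulose TLC and read by phosphorimager. Initial rates were fitted to Michaelis-Menten.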

[6] = compound: C=C(F)c1sc(CNCCCNc2cc(=O)c3ccccc3[nH]2)c(C)c1Br; assay: Ratio of Kcat to Km for Staphylococcus aureus MetRS I57N A247E mutant in presence of methionine; procedure, shortened: as §3
[7] = compound: C=C(F)c1sc(CNCCCNc2cc(=O)c3ccccc3[nH]2)c(C)c1Br; assay: Ratio of Kcat to Km for Staphylococcus aureus MetRS I57N I238F mutant in presence of tRNA; procedure, shortened: as §2
[8] = compound: C=C(F)c1sc(CNCCCNc2cc(=O)c3ccccc3[nH]2)c(C)c1Br; assay: Activity of streptococcus aureus MetRS I57N, I238F mutant by scintillation proximity assay in presence of tRNA; conditions: Staphylococcus aureus
[9] = compound: C=C(F)c1sc(CNCCCNc2cc(=O)c3ccccc3[nH]2)c(C)c1Br; assay: Activity of Staphylococcus aureus MetRS I57N, I238F mutant by ATP:PPi exchange assay in presence of methionine; procedure, shortened: as §1
[10] = compound: C=C(F)c1sc(CNCCCNc2cc(=O)c3ccccc3[nH]2)c(C)c1Br; assay: Ratio of Kcat to Km for Staphylococcus aureus MetRS I57N I238F mutant in presence of methionine; procedure, shortened: as §3
[11] = compound: C=C(F)c1sc(CNCCCNc2cc(=O)c3ccccc3[nH]2)c(C)c1Br; assay: Ratio of Kcat to Km for Staphylococcus aureus MetRS I57N I238F mutant in presence of ATP; procedure, shortened: as §3
[12] = compound: C=C(F)c1sc(CNCCCNc2cc(=O)c3ccccc3[nH]2)c(C)c1Br; assay: Activity of Staphylococcus aureus MetRS I57N, I238F mutant by ATP:PPi exchange assay in presence of ATP; procedure, shortened: as §1
[13] = compound: C=C(F)c1sc(CNCCCNc2cc(=O)c3ccccc3[nH]2)c(C)c1Br; assay: Ratio of Kcat to Km for Staphylococcus aureus MetRS I57N V242F mutant in presence of tRNA; procedure, shortened: as §2
[14] = compound: C=C(F)c1sc(CNCCCNc2cc(=O)c3ccccc3[nH]2)c(C)c1Br; assay: Activity of streptococcus aureus MetRS I57N, V242F mutant by scintillation proximity assay in presence of tRNA; conditions: Staphylococcus aureus
[15] = compound: C=C(F)c1sc(CNCCCNc2cc(=O)c3ccccc3[nH]2)c(C)c1Br; assay: Activity of Staphylococcus aureus MetRS I57N, V242F mutant by ATP:PPi exchange assay in presence of ATP; procedure, shortened: as §1
[16] = compound: C=C(F)c1sc(CNCCCNc2cc(=O)c3ccccc3[nH]2)c(C)c1Br; assay: Activity of Staphylococcus aureus MetRS I57N, V242F mutant by ATP:PPi exchange assay in presence of methionine; procedure, shortened: as §1
[17] = compound: C=C(F)c1sc(CNCCCNc2cc(=O)c3ccccc3[nH]2)c(C)c1Br; assay: Ratio of Kcat to Km for Staphylococcus aureus MetRS I57N V242F mutant in presence of ATP; procedure, shortened: as §3
[18] = compound: C=C(F)c1sc(CNCCCNc2cc(=O)c3ccccc3[nH]2)c(C)c1Br; assay: Ratio of Kcat to Km for Staphylococcus aureus MetRS I57N V242F mutant in presence of methionine; procedure, shortened: as §3

B1: Methionine--tRNA ligase (Staphylococcus aureus subsp. aureus MW2), Q8NY00 I57N,A247E (protein)
chain: MAKETFYITTPIYYPSGNLHIGHAYSTVAGDVIARYKRMQGYDVRYLTGTDEHGQKNQEKAQKAGKTEIEYLDEMIAGIKQLWAKLEISNDDFIRTTEERHKHVVEQVFERLLKQGDIYLGEYEGWYSVPDETYYTESQLVDPQYENGKIIGGKSPDSGHEVELVKEESYFFNISKYTDRLLEFYDQNPDFIQPPSRKNEMINNFIKPGLADLAVSRTSFNWGVHVPSNPKHVVYVWIDALVNYISELGYLSDDESLFNKYWPADIHLMAKEIVRFHSIIWPILLMALDLPLPKKVFAHGWILMKDGKMSKSKGNVVDPNILIDRYGLDATRYYLMRELPFGSDGVFTPEAFVERTNFDLANDLGNLVNRTISMVNKYFDGELPAYQGPLHELDEEMEAMALETVKSYTESMESLQFSVALSTVWKFISRTNKYIDETTPWVLAKDDSQKDMLGNVMAHLVENIRYAAVLLRPFLTHAPKEIFEQLNINNPQFMEFSSLEQYGVLTESIMVTGQPKPIFPRLDSEAEIAYIKESMQPPATEEEKEEIPSKPQIDIKDFDKVEIKAATIINAEHVKKSDKLLKIQVDLDSEQRQIVSGIAKFYTPDDIIGKKVAVVTNLKPAKLMGQKSEGMILSAEKDGVLTLVSLPSAIPNGAVIK
B1 was tested, and the Km [1] was 250 µM, the kcat [1] was 11 s⁻¹ and the kcat/Km [2] was 18000 M⁻¹ s⁻¹. The Km [3] was 0.45 µM, the kcat [3] was 0.008 s⁻¹ and the Km [4] was 2230 µM. For the same protein, the kcat/Km [5] was 5000 M⁻¹ s⁻¹ and the kcat/Km [6] was 40000 M⁻¹ s⁻¹.

B2: Methionine--tRNA ligase (Staphylococcus aureus subsp. aureus MW2), Q8NY00 I57N,I238F (protein)
chain: MAKETFYITTPIYYPSGNLHIGHAYSTVAGDVIARYKRMQGYDVRYLTGTDEHGQKNQEKAQKAGKTEIEYLDEMIAGIKQLWAKLEISNDDFIRTTEERHKHVVEQVFERLLKQGDIYLGEYEGWYSVPDETYYTESQLVDPQYENGKIIGGKSPDSGHEVELVKEESYFFNISKYTDRLLEFYDQNPDFIQPPSRKNEMINNFIKPGLADLAVSRTSFNWGVHVPSNPKHVVYVWFDALVNYISALGYLSDDESLFNKYWPADIHLMAKEIVRFHSIIWPILLMALDLPLPKKVFAHGWILMKDGKMSKSKGNVVDPNILIDRYGLDATRYYLMRELPFGSDGVFTPEAFVERTNFDLANDLGNLVNRTISMVNKYFDGELPAYQGPLHELDEEMEAMALETVKSYTESMESLQFSVALSTVWKFISRTNKYIDETTPWVLAKDDSQKDMLGNVMAHLVENIRYAAVLLRPFLTHAPKEIFEQLNINNPQFMEFSSLEQYGVLTESIMVTGQPKPIFPRLDSEAEIAYIKESMQPPATEEEKEEIPSKPQIDIKDFDKVEIKAATIINAEHVKKSDKLLKIQVDLDSEQRQIVSGIAKFYTPDDIIGKKVAVVTNLKPAKLMGQKSEGMILSAEKDGVLTLVSLPSAIPNGAVIK
B2 was tested, and the kcat/Km [7] was 74000 M⁻¹ s⁻¹, the Km [8] was 0.89 µM and the kcat [8] was 0.066 s⁻¹. For the same protein, the Km [9] was 85 µM, the kcat [9] was 13 s⁻¹ and the kcat/Km [10] was 150000 M⁻¹ s⁻¹. It also gave a kcat/Km [11] of 8000 M⁻¹ s⁻¹ and a Km [12] of 1610 µM.

B3: Methionine--tRNA ligase (Staphylococcus aureus subsp. aureus MW2), Q8NY00 I57N,V242F (protein)
chain: MAKETFYITTPIYYPSGNLHIGHAYSTVAGDVIARYKRMQGYDVRYLTGTDEHGQKNQEKAQKAGKTEIEYLDEMIAGIKQLWAKLEISNDDFIRTTEERHKHVVEQVFERLLKQGDIYLGEYEGWYSVPDETYYTESQLVDPQYENGKIIGGKSPDSGHEVELVKEESYFFNISKYTDRLLEFYDQNPDFIQPPSRKNEMINNFIKPGLADLAVSRTSFNWGVHVPSNPKHVVYVWIDALFNYISALGYLSDDESLFNKYWPADIHLMAKEIVRFHSIIWPILLMALDLPLPKKVFAHGWILMKDGKMSKSKGNVVDPNILIDRYGLDATRYYLMRELPFGSDGVFTPEAFVERTNFDLANDLGNLVNRTISMVNKYFDGELPAYQGPLHELDEEMEAMALETVKSYTESMESLQFSVALSTVWKFISRTNKYIDETTPWVLAKDDSQKDMLGNVMAHLVENIRYAAVLLRPFLTHAPKEIFEQLNINNPQFMEFSSLEQYGVLTESIMVTGQPKPIFPRLDSEAEIAYIKESMQPPATEEEKEEIPSKPQIDIKDFDKVEIKAATIINAEHVKKSDKLLKIQVDLDSEQRQIVSGIAKFYTPDDIIGKKVAVVTNLKPAKLMGQKSEGMILSAEKDGVLTLVSLPSAIPNGAVIK
With B3 the kcat/Km [13] was 12000 M⁻¹ s⁻¹, the Km [14] was 10 µM and the kcat [14] was 0.124 s⁻¹. The Km [15] was 810 µM, the Km [16] was 20 µM and the kcat [16] was 14 s⁻¹. The kcat/Km [17] was 17000 M⁻¹ s⁻¹ and the kcat/Km [18] was 700000 M⁻¹ s⁻¹.

Source: ChEMBL document CHEMBL1629614, “Inhibition of methionyl-tRNA synthetase by REP8839 and effects of resistance mutations on enzyme activity” (Antimicrob Agents Chemother, 2009)
